Data taken from PubChem BioAssay AID463104 (Sanford-Burnham Center for Chemical Genomics, 2010).
Screen size: about 330,000 compounds; about 1,100 (0.33%) were called active. The sample as a whole holds a higher share of actives than the screen did. Unmarked numbers belong to inactive results.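 Rule for the calls: active = versus positive control, 20 µM dose yields 30% or more activation; inactive = the rest.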

assay: IRE1-XBP1 pathway stimulators – cell-based, CHO-XBP1 luciferase reporter, luminescence, uHTS, primary screen (AID 463104); conditions: IRE1-XBP1 UPR activation, at 20 µM, stronger effect = higher value, percent of tunicamycin response, DMSO as zero;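 note: 100% = tunicamycin at 10 µg/mL and 0% = DMSO only wells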
Method in brief: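 Signal: luciferase luminescence; Assay system: CHO-XBP1 luciferase reporter cells; Amount: one thousand reporter cells per well; Dosing: 20 µM single concentration, DMSO 1%; Benchmarks: high control tunicamycin 10 µg/mL final, low control DMSO vehicle only; Schedule: 6 h compound exposure at 37 °C, 5% CO2; Evaluation: percent activation relative to tunicamycin reference.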

Row | Structure (SMILES) | activation
1 | CCSc1nnc(-c2cc3c(s2)-c2ccccc2CC3)o1 | 3.74%
2 | COc1ccc(-c2ccc(CCC(=O)O)n2-c2ccc(O)cc2)cc1 | -1.71%
3 | COC(=O)Cc1csc(Nc2c(C)n(C)n(-c3ccccc3)c2=O)n1 | -0.87%
4 | CCn1c(SCC(=O)NNC(=O)c2ccc(OC)cc2)nnc1C(C)C | -2.62%
5 | CCc1nc(C)cn1S(=O)(=O)c1cc(OC)c(C)cc1C | -2.38%
6 | CCN1C(=NCCc2cccnc2)N[C@@H](c2ccccc2)[C@H](C(=O)OC)[C@H]1C | 0.09%
7 | CC(=O)Nc1ccccc1Sc1ccc2c3c(cccc13)C(=O)N(c1ccc(C)cc1)C2=O | 33.8% (active)
8 | N#C/C(=C\c1ccc(O)c(O)c1)C(=O)NCc1ccccc1 | 21.5%
9 | Cc1cc2c(C)nc(N/N=C/c3ccccc3)nc2o1 | 4.19%
10 | CCCC(=O)Nc1ccc(C(=O)N/N=C/c2ccc[nH]2)cc1 | -1.43%
11 | CCCc1nc2ccccc2c(=O)n1/N=C/c1ccc(O)c(O)c1 | 40.8% (active)
12 | Cc1ccc(C(=O)N/C(=C/c2ccc(-c3cccc([N+](=O)[O-])c3)o2)C(=O)NCCCN(C)C)cc1 | 0.17%
13 | OC(CNCC1CCCO1)Cn1c2ccc(Br)cc2c2cc(Br)ccc21 (stereo unspecified) | 69.6% (active)
14 | NC(=O)Nc1ccc(C(=O)OCC(=O)NC2CCCc3ccccc32)cc1 (stereo unspecified) | -2.79%
15 | CCOC(=O)N1CCN(C(=O)c2nn(-c3ccc(C)cc3)c(=O)c3c2c2ccccc2n3C)CC1 | 34.3% (active)
16 | CCCCCCCCCCOC(=O)Cn1c(COc2ccc(C)cc2)[n+](C)c2ccccc21 | 41.7% (active)
17 | COc1cc(OC)c(C(=O)OC(C)C(=O)Nc2cc(C(F)(F)F)ccc2Cl)cc1OC (stereo unspecified) | 1.27%
18 | CNC(=S)N/N=C/c1cn(Cc2ccc(C)cc2)c2ccccc12 | -0.8%
19 | C=CC[C@@H](CC(=O)N[C@@H](CO)Cc1ccccc1)C(=O)NCCOC(=O)[C@@H](CC=C)CC(=O)OC(C)(C)C | -2.2%
20 | CCC(C(=O)N1CCN(S(=O)(=O)c2sc(C(=O)O)c(C)c2C(=O)O)CC1)c1ccccc1 (stereo unspecified) | -0.89%
21 | COc1ccc(-c2c(NC(=O)c3ccco3)oc3ccc(Cl)cc3c2=O)cc1 | -2.76%
22 | CC(=O)Nc1ccc(CC#N)cc1 | -1.91%
23 | COC(=O)Cc1csc(/N=C/c2c(O)n(-c3cccc(C(F)(F)F)c3)c(=O)c3ccccc23)n1 | 46.3% (active)
24 | COCCNC(=O)c1ccc2c(c1)ncn2-c1ccc(C)c(Cl)c1 | -1.46%
25 | CN(c1cccc(NC(=O)c2ccc(CN3CCc4ccccc4C3)cc2)c1)S(C)(=O)=O | -1.68%
26 | CN(Cc1ccccc1)CC(O)COc1ccc(CNCc2cc3ccccc3s2)cc1 (stereo unspecified) | -0.93%
